High-throughput results (PubChem BioAssay)
The list is not random: actives were taken first. Their share in the collection is about 2%.
rRNA inh HTS: selective bacterial rRNA inhibition in E. coli. E. coli WT GFP vs humanized-ribosome RFP mutants, fluorescence, 24 h; stronger effect = lower value; DMSO median 0, no signal -100. GFP signal change (wild-type ribosome), % (test concentration not listed). actives 1.6% (n = 350,000);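 active = significant combined selectivity score with lowered wild-type GFP, culture density cut under 30%, mutant RFP and density less affected; inactive = any of these conditions unmet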
RAD52 inh: RAD52 (human) annealing inhibition; recombinant RAD52 DNA annealing, FRET fluorescence; inhibition, % at 18.7 µM; actives 0.46% (n = 360,000); P43351;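 active = every replicate showing at least 50% inhibition; inconclusive = mean inhibition at least 50% but not in every replicate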
XiGFP reactiv: activators of X-chromosome reactivation in mouse fibroblasts. AID 743238. activation, % at 7.58 µM. XiGFP mouse fibroblasts, % GFP-positive cells imaging, 3 d; cells co-treated with 5-aza-dC sensitizer; scaled so ellipticine positive control = 100%. actives 0.055% (n = 360,000);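 active = mean normalized replicate activation at least 10% and every replicate at or above 10%; inconclusive = only one of the two criteria met; inactive = mean below 10% and not all replicates reach 10%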;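 also: 0% = median of on-plate neutral control wells and 100% = ellipticine 6 µM median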
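System: XiGFP fibroblasts, SV40-immortalized. Medium: DMEM plus 5-aza-dC sensitizer. Doses: single point. Timing: 3 d treatment, 15 min room-temperature fixation. Control set: ellipticine 6 µM.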
PglD DTNB: PglD (C. jejuni) enzyme inhibition; purified PglD enzyme, DTNB colorimetric CoA detection; inhibition, % at 12.5 µM; actives 0.098% (n = 360,000); AID 602405; in the data active = inhibition above about 16%, passing the limit was not always enough; inconclusive = no clear call, values can overlap the other calls
RAD54 inh: blocks human RAD54 Holliday junction branch migration; inhibition, % at 10.4 µM; actives 0.14% (n = 360,000); Q92698; FAM/BHQ fluorescence;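 active = mean normalized replicate activity at least 40 and at least half of replicates scoring 40 or more; inconclusive = only one of the two criteria met; inactive = mean below 40 and under half of replicates reaching 40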;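 also: 0% = median of neutral control wells and 100% = median of positive control wells; inhibitors cause a drop in the FAM fluorescence signal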
Target sequence (Q92698 whole entry, looked up): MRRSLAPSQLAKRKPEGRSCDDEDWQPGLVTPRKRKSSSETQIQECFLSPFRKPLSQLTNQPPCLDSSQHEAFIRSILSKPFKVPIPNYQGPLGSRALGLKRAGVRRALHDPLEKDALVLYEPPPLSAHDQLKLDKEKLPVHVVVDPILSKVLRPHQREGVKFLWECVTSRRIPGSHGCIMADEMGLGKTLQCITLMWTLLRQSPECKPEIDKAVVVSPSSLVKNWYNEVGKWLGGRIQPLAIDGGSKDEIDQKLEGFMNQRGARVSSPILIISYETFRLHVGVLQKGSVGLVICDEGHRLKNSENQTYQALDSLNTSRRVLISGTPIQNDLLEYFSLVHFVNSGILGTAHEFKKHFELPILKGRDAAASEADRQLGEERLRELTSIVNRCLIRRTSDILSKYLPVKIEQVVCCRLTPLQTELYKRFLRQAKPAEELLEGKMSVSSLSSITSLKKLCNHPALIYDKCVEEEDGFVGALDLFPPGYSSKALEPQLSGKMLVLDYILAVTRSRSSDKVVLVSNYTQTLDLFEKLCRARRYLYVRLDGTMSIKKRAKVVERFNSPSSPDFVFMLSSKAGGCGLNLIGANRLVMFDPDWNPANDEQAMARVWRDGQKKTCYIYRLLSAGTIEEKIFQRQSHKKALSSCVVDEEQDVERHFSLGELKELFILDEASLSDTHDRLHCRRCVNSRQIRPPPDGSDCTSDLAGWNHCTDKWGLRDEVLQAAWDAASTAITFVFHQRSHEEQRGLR
E-sel inducer: E-selectin induction on HUVECs | P16581 | HUVEC E-selectin immunofluorescence imaging; normalized: neutral wells 0, TNF-alpha wells 100 | AID 686992 | actives 0.37% (n = 260,000) | activation, % at 7.58 µM;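 active = mean E-selectin-positive cell signal at least 10% of the positive control, reached in at least 60% of replicates, without over 20% cell loss; inconclusive = no rule given, readout overlaps actives, possibly toxicity-flagged; inactive = the rest, including those meeting only one limit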
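System: HUVEC / Compound: single concentration / Signal: immunofluorescence imaging / Read-out: percent E-selectin-positive cells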
RAD52 DNA ctr: DNA binding artifact in RAD52 counter-screen; actives 8% (n = 1,000); AC50, µM; shares compounds with RAD52 inh; Salmon sperm DNA/acridine orange FP displacement;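 active = fitted half-maximal concentration for signal loss at or below twice the highest dose tested, in every separate run, actives reach about 64 µM in these data; inconclusive = runs disagree, or flat partial signal loss, or poor fit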
The depositor's hits bear a star; i = inactive; ? = inconclusive; / = no result shown.

SMILES	rRNA inh HTS	RAD52 inh	XiGFP reactiv	PglD DTNB	RAD54 inh	E-sel inducer	RAD52 DNA ctr
CCOc1ccc(OCC(=O)NCCc2nc3ccccc3[nH]2)cc1	/	/	/	-4	1	/	/
CCOc1ccc(C(=O)c2cc([N+](=O)[O-])ccc2N2CCOCC2)cc1	-15	-14	2	/	/	1	/
O=C(C[n+]1ccccc1)N/N=C/c1ccco1	9	50*	0	/	/	/	i
Cc1ccccc1NC1=C(C(=O)c2ccccc2)N(C)S(=O)(=O)c2ccccc21	/	/	/	4	-9	/	/
c1ccc(CNCCCn2cnc3c(OCc4ccccc4)ncnc32)cc1	-4	-30	0	0	-1	0	/
Cc1ccccc1S(=O)(=O)NCC[C@@H]1CC[C@H](NC(=O)Nc2cccc(Cl)c2)[C@@H](CO)O1	/	-4	0	0	2	0	/
CSc1ccc2c(c1)C(N1CCN(C)CC1)Cc1ccc(F)cc1S2 (stereo unspecified)	-48*	51*	0	5	11	0	i
COc1ccc2c3c([nH]c2c1)[C@H](CO)N(Cc1ccccc1)CC31CN(C(=O)c2ccccn2)C1	-1	/	0	/	/	0	/
CN(C)CCCNc1nc2cc(-c3ccsc3)sc2c(=O)n1C	16	52*	0	0	32	3	i
COc1cccc(OCCSc2nnc3sc4ccccc4n23)c1	/	/	/	5	-1	/	/
Cc1cc(N2CCCC2)nc2ccc(NC(=S)NCCCOC(C)C)cc12	3	58*	0	/	/	/	i
COC(=O)Cc1nnn2c1[C@@H](C)[C@@H](c1ccccc1Br)OC[C@H](C)C2	-6	-23	0	/	/	0	/
CCc1ccc(C(=O)NNc2ccccc2F)cc1	/	1	0	0	-5	0	/
CN1CCN(CCCNCc2cn(CCC#N)c3ccccc23)CC1	16	63*	0	1	15	/	i
NCCCC[C@H]1CNC(=S)N1CCCCC1CCCCC1	-12	86*	0	-3	20	2	i
CN(C)CCCNC(=O)C(=O)Nc1cc2c3c(c1)CC(=O)N3CCC2	6	97*	0	0	-3	/	i
Cc1ccc(F)cc1-c1cc2nc(NCCCN(C)C)n(C)c(=O)c2s1	3	56*	0	-3	33	0	i
CCCNC1=CC(=O)CC(C)(C)C1	-4	98*	0	/	/	/	i
O=C(N[C@@H]1CC[C@@H](CCn2cc(C3(O)CCCC3)nn2)O[C@@H]1CO)C1CCCC1	3	-5	0	0	11	0	/
CCC(=O)Nc1ccc2c(c1)C(=O)N(C)[C@@H]1CC[C@H](CC(=O)NCCOC)O[C@@H]1CO2	0	-5	0	0	-7	0	/
Cc1ccc(C(=O)NCCN2C3=NC[C@@H](Cc4ccccc4)N3C[C@H]2Cc2ccc(O)cc2)cc1Br	-55	49	0	-2	0	0	i
Cc1ccc(C2=NS(=O)(=O)N(C)C(C(=O)Nc3cc(C)n(CC(=O)N4CCC(C)CC4)n3)=C2)cc1	-29*	0	0	-9	0	/	/
CCCNC(=O)[C@H]1[C@H](CO)[C@H]2Cn3c(ccc(-c4ccccc4F)c3=O)[C@H]2N1C(C)=O	1	-11	1	/	/	0	/
C/C=C/c1ccc2c(c1)O[C@@H](CN(C)Cc1cccc(F)c1)[C@H](C)CN([C@@H](C)CO)S2(=O)=O	3	1	-1	5	-1	-2	/
Cc1sc2cc3c(c(C(=O)c4ccccc4)[n+]2c1C)-c1cccc2cccc-3c12	-51	103*	0	/	/	/	61µM*
SMILES	rRNA inh HTS	RAD52 inh	XiGFP reactiv	PglD DTNB	RAD54 inh	E-sel inducer	RAD52 DNA ctr
O=C(COc1ccc(S(=O)(=O)N2CCOCC2)cc1)Nc1ccc(Br)cc1	-22	-7	0	-9	-8	/	/
CO[C@@H](CN(C)CC1CCOCC1)[C@H](C)CN(C(=O)Nc1ccc(F)cc1)[C@@H](C)CO	7	-31	0	0	6	0	/
OC(CN1CCCC1)Cn1ccc2ccccc21 (stereo unspecified)	5	62*	0	-2	0	0	i
COc1ccc(OC)c2sc(N(CCN(C)C)C(=O)c3cc(Cl)sc3Cl)nc12	-2	51*	0	/	/	/	i
COc1ccc(C2NCCc3c2[nH]c2ccccc32)cc1COc1ccc(F)cc1 (stereo unspecified)	-61	85*	1	/	/	/	i
COc1cccc(CNCCSc2nnnn2C)c1OC	12	103*	/	5	-11	/	i
COc1ccc2c(c1)c[n+](C)c1c3cc(OC)c(OC)cc3ccc21	-2	109*	1	/	/	0	36µM*
Cc1nc(N2CCN(c3ccccc3)CC2)nc2c1C(=O)CC(c1ccccc1)C2 (stereo unspecified)	/	/	/	-9	-2	/	/
COc1cccc(CN2CCCCN3[C@@H](CO)[C@@H](c4ccc(C#Cc5cccnc5)cc4)[C@@H]3C2)c1	-5	19	0	19	9	0	/
CCn1c2ccccc2c2cc([N+](=O)[O-])ccc21	10	-8	0	/	/	/	/
COc1ccc(-c2ccc([C@H]3[C@H]4CN(Cc5ccccc5)CC(=O)N4[C@H]3CO)cc2)cc1	-5	11	0	/	/	0	/
O=C(O)[C@@H]1[C@@H](CO)[C@@H]2Cn3c(ccc(C4=CCCCC4)c3=O)[C@@H]2N1C(=O)c1ccccc1F	1	-16	0	4	-11	0	/
OC[C@@H]1CN(CCc2ccccc2)C[C@H](n2cnc3c(NCc4ccc(F)cc4)ncnc32)O1	-3	75*	0	-4	-4	0	i
CC(C)(C)NCC(O)CON=C1c2ccccc2-c2ccccc21 (stereo unspecified)	-29	55*	0	/	/	0	i
CC1CCCCN1CCNC(=O)c1cc2c(-c3ccccc3F)nn(C)c2s1 (stereo unspecified)	-7	56*	0	6	14	0	i
CCOC(=O)C1CCN(C(=O)c2cc3c(=O)n4ccccc4nc3s2)CC1	1	-10	0	-6	6	0	/
